A short description of assay [1]: Induction of TGFalpha release in serum-starved HEK293T cells coexpressing GFP fused mCherry assessed as reduction in mCherry/GFP ratio at 0.5 uM measured up to 180 mins by time-lapse microscopic analysis relative to control. It counts as functional, Homo sapiens, HEK-293T. Further details: scale not given: the % may be the effect or the level left. Particulars: time min <=180. In a few lines:
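HEK293T transfected with mCherry-TGFα-GFP fusion (mCherry N-terminal, GFP C-terminal), left overnight, then serum-starved 30 min in serum-free FluoroBrite DMEM. Compound added at 0.5 µM; live time-lapse imaging over 180 min. Membrane mCherry/GFP ratio normalized to pre-stimulation average; mean normalized ratio, n = 40.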

The subject of assay [2] is Brain. Nature of the assay: Induction of neurogenesis in CD-1 mouse brain assessed as increase in total neuronal progenitors double cortin cells at 10 nM, INH administered once daily for 3 days by confocal microscopic analysis. The settings on record: time 3.0 day. It counts as functional, tissue-based. Put shortly: (§1)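 Male CD1 mice, 2 months old, received 12 μL/day intranasally for 3 days, given as 3 μL portions alternating nostrils with the neck extended. Vehicle was saline; treatment was randomized and coded. BrdU 100 mg/kg i.p. was given on the last day. BrdU and DCX in the SVZ were detected by immunohistochemistry in every fifth section (6–8 per brain) at 20×, with blinded counting. n = 6/group; t-test versus vehicle.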

Assay [3] has as its system Neural Progenitor Cell. Nature of the assay: Induction of cell proliferation in mouse SVZ-derived neural progenitor cells assessed as neurosphere formation at up to 0.5 uM measured after 72 hrs by phase contrast microscopic analysis. The class given is functional, tissue-based. The settings on record: dose microM <=0.5, time 72.0 hrs. Put shortly:
(§2)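 NPCs were isolated from the SVZ of postnatal day 7 CD1 mice and grown as floating neurospheres with bFGF. Increasing compound concentrations were added at seeding. After 72 h, neurosphere area was measured from phase-contrast images and expressed as % of bFGF-only control. Runs were in triplicate, at least […] independent times; mean ± SEM of nine measurements, two-tailed unpaired t-test.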

The subject of assay [4] is Brain. The experiment in a line: Induction of neurogenesis in CD-1 mouse brain at 10 nM, INH administered once daily for 3 days by confocal microscopic analysis. The settings on record: time 3.0 day. It counts as functional, tissue-based. Put shortly:
as §1

For assay [5], the system named is Brain. Nature of the assay: Induction of neurogenesis in CD-1 mouse brain assessed as increase in number of BrdU labeled proliferating cells at 10 nM, INH administered once daily for 3 days by confocal microscopic analysis. It counts as functional, tissue-based. Particulars: time 3.0 day. In a few lines: as §1
(In general: Incorporation of labelled thymidine or its analogues reports DNA synthesis.)

In assay [6] the test system is Brain. The experiment in a line: Induction of neurogenesis in CD-1 mouse brain assessed as increase in number of proliferative neuronal progenitors at 10 nM, INH administered once daily for 3 days by confocal microscopic analysis. The settings on record: time 3.0 day. The class given is functional, tissue-based. In a few lines:
as §1

For assay [7], the system named is Brain. The experiment in a line: Induction of neurogenesis in CD-1 mouse brain at 100 nM, INH administered once daily for 3 days by confocal microscopic analysis. Particulars: time 3.0 day. It counts as functional, tissue-based. In a few lines: as §1
For assay [8], the system named is Brain. Nature of the assay: Induction of neurogenesis in CD-1 mouse brain at 5 uM, INH administered once daily for 3 days by confocal microscopic analysis. Particulars: time 3.0 day. The class given is functional, tissue-based. In a few lines:
as §1

Another assay has as its system HEK-293T. Nature of the assay: Induction of TGFalpha release in serum-starved HEK293T cells coexpressing GFP fused mCherry assessed as reduction in mCherry/GFP ratio at 0.5 uM measured up to 180 mins by time-lapse microscopic analysis. The class given is functional, cell-based. The settings on record: Homo sapiens, time min <=180. Put shortly: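 HEK293T cells transfected with an mCherry-TGFα-GFP fusion (mCherry N-terminal, GFP C-terminal) and left overnight. Cells were then serum-starved 30 min in serum-free medium. Compounds were added at 0.5 μM and time-lapse imaging ran for 180 min. Membrane mCherry/GFP ratio was normalized to the pre-stimulation average, and the mean of n = 40 was reported.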

The test system of assay [9] is Neural Progenitor Cell. Nature of the assay: Induction of cell proliferation in mouse SVZ-derived neural progenitor cells assessed as neurosphere formation at up to 5 uM measured after 72 hrs by phase contrast microscopic analysis. The class given is functional, tissue-based. Particulars: dose microM <=5, time 72.0 hrs. In a few lines:
as §2

Assay [10] deals with Brain. The experiment in a line: Induction of neurogenesis in CD-1 mouse brain assessed as increase in number of proliferative neuronal progenitors at 5 uM, INH administered once daily for 3 days by confocal microscopic analysis. It counts as functional, tissue-based. The settings on record: time 3.0 day. Put shortly:
(§3)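 Healthy 2-month-old male CD1 mice given intranasal solution daily for 3 days, 12 µL/day in saline vehicle (3 µL per delivery, alternating nostrils). BrdU 100 mg/kg i.p. on the last day. SVZ sections immunostained for BrdU and DCX. Positive cells counted blinded in every fifth section (6–8 per brain) at 20×. Values are per mm3; mean ± SEM, n = 6 per group.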

Assay [11] relates to Brain. The experiment in a line: Induction of neurogenesis in CD-1 mouse brain assessed as increase in number of BrdU labeled proliferating cells at 5 uM, INH administered once daily for 3 days by confocal microscopic analysis. It counts as functional, tissue-based. The settings on record: time 3.0 day. Put shortly: as §3

The structures appear in SMILES notation. Active and inactive are the calls of the source. No cut-off for these calls is given here.

In the case of `CC1=C[C@H]2[C@@]3(O)[C@H](C)[C@@H](OC(=O)Cc4ccccc4)[C@]4(OC(=O)Cc5ccccc5)[C@H]([C@@H]3C=C(CO)C[C@]2(O)C1=O)C4(C)C`, in assay [1], the Activity worked out at 25%.
With `CC1=C[C@H]2[C@@]3(O)[C@H](C)[C@@H](OC(=O)Cc4ccccc4)[C@]4(OC(=O)C(C)C)[C@H]([C@@H]3C=C(CO)C[C@]2(O)C1=O)C4(C)C`, in assay [1], the Activity is reported as 25%.
With `C/C=C(/C)C(=O)O[C@@H]1[C@@H](C)[C@@]2(O)[C@@H](C=C(CO)C[C@]3(O)C(=O)C(C)=C[C@@H]23)[C@@H]2C(C)(C)[C@]12OC(=O)C(C)C`, in [1], the Activity amounted to 15%.
For the compound `CC1=C[C@H]2[C@@]3(O)[C@H](C)[C@@H](OC(=O)C(C)C)[C@]4(OC(=O)C(C)C)[C@H]([C@@H]3C=C(CO)C[C@]2(O)C1=O)C4(C)C`, the result in the assay with Brain [2], with Neural Progenitor Cell [3], in the assay with Brain [4], in the assay on Brain [5] and with Brain [6] was Active. Besides, the result in the assay with Brain [7] and in the assay with Brain [8] was inactive.
As to `CC1=C[C@H]2[C@@]3(O)[C@H](C)[C@@H](O)[C@]4(OC(=O)C(C)C)[C@H]([C@@H]3C=C(CO)C[C@]2(O)C1=O)C4(C)C`, the outcome in the assay on HEK-293T and in the assay on Neural Progenitor Cell [9] was inactive.
On to `CC1=C[C@H]2[C@@]3(O)[C@H](C)C[C@]4(OC(=O)Cc5ccccc5)[C@H]([C@@H]3C=C(CO)C[C@]2(O)C1=O)[C@@]4(C)COC(=O)C(C)C`, for which the result with Neural Progenitor Cell [3], in the assay with HEK-293T and in the assay with Neural Progenitor Cell [9] was Active.
Regarding `CC(=O)O[C@@H]1[C@@H](C)[C@@]2(O)[C@@H](C=C(CO)C[C@]3(O)C(=O)C(C)=C[C@@H]23)[C@@H]2C(C)(C)[C@]12OC(C)=O`, the outcome in the assay with Brain [10], in the assay with Brain [11] and with Neural Progenitor Cell [9] was Active. Moreover, the Activity in [1] was determined as 15%.
As for `CC1=C[C@H]2[C@@]3(O)[C@H](C)[C@@H](O)[C@]4(O)[C@H]([C@@H]3C=C(CO)C[C@]2(O)C1=O)C4(C)C`, the result with HEK-293T was inactive.
Consider `CC1=C[C@H]2[C@@]3(O)[C@H](C)[C@@H](OC(=O)C(C)C)[C@]4(OC(=O)Cc5ccccc5)[C@H]([C@@H]3C=C(CO)C[C@]2(O)C1=O)C4(C)C`, for which the Activity in [1] was 25%.

The values are drawn from ChEMBL document CHEMBL5030518, “Phorbol Diesters and 12-Deoxy-16-hydroxyphorbol 13,16-Diesters Induce TGFα Release and Adult Mouse Neurogenesis” (2021).
